# From PubChem BioAssay
# CHOP inhibitor: inhibitors of CHOP induction in ER stress response. CHO-K1 CHOP-promoter luciferase, tunicamycin-induced, 15-18 h. inhibition, % at 10 µM. hit rate 3.8% among 220,000. AID 2732;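 active = compounds that reduced the stress-induced luciferase reporter signal by more than about 70% of percent inhibition, limit read from the data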
# Jurkat NFkB inh: lowers PMA/ionomycin-induced NF-kB signal in Jurkat cells. PMA/ionomycin-induced NF-kB luciferase reporter, luminescence. inhibition, % at 4 µM. hit rate 0.53% among 330,000; in the data active = inhibition above about 50%
# CHOP UPR activ: apoptotic UPR (CHOP) activation | AID 449763 | hit rate 0.34% among 330,000 | CHO-CHOP luciferase reporter, luminescence; percent of tunicamycin response over DMSO baseline | activation, % at 10 µM;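 active = at 10 µM dose, activation of 40% or more, normalized to positive control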
#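 Test system: CHO-CHOP cells, stable luciferase reporter of PERK-eIF2a-CHOP signalling | Quantity: 500 CHO-CHOP cells per well | Buffer or medium: F12 plus 10% serum | Compound dosing: 10 µM single point, 0.5% DMSO | Schedule: 6 h compound treatment, 37 °C | Signal: Luciferase luminescence | Control set: Tunicamycin high control, DMSO low control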
# 697 NFkB inh: inhibitors of the PMA/ionomycin-induced NF-kB reporter in 697 B cells; inhibition, % at 4 µM; 697 B-cell NF-kB luciferase reporter, 16 h; hit rate 0.33% among 330,000; in the data active = inhibition above about 35%
# UPR XBP1 act: adaptive UPR (XBP1) activation. CHO-XBP1 luciferase reporter, IRE1-XBP1 UPR activation, luminescence; percent of tunicamycin response, DMSO as zero. activation, % at 20 µM. hit rate 0.33% among 330,000. AID 463104;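 active = versus positive control, 20 µM dose yields 30% or more activation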
#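 assay system = CHO-XBP1 luciferase reporter cells | amount = 1000 cells/well | buffer or medium = F12 plus 10% FBS | compound dosing = single point, 20 µM final compound, 1% DMSO | incubation = 16-18 h cell attachment at 37 °C, then 6 h compound exposure | detection = Steady-Glo luminescence read | controls = tunicamycin 10 µg/mL and vehicle-only wells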
# Jurkat NFkB conf: lowers PMA/ionomycin-induced NF-kB signal in Jurkat cells | shares compounds with Jurkat NFkB inh | Jurkat NF-kB luciferase, 16 h | inhibition, % at 4 µM | hit rate 27% among 2,700 | AID 435020;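 active = inhibition reaching about 45% at 4 µM in either replicate, limit read from the data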
# 697 NFkB conf: inhibitors of the PMA/ionomycin-induced NF-kB reporter in 697 B cells, retest. inhibition, % at 4 µM. shares compounds with 697 NFkB inh. 697 B-cell NF-kB luciferase, 16 h. hit rate 35% among 2,000. AID 449746; in the data active = inhibition mostly above about 28%, no sharp cut-off; inactive = mostly below about 22%
# Hits are given with their value; 0 = inactive; - = not tested or not shown. The entries come from a sample that favours hits as a whole.
SMILES,CHOP inhibitor,Jurkat NFkB inh,CHOP UPR activ,697 NFkB inh,UPR XBP1 act,Jurkat NFkB conf,697 NFkB conf
Cc1cccc(CC(=O)NCCN2CCCCC2)c1,-,0,0,0,0,-,-
Cc1ccc(-c2nnc(/C=C/c3ccccc3)o2)cc1,0,0,0,0,0,0,0
Cc1ccc(S(=O)(=O)NC(=O)COc2cc(C)ccc2C(C)C)cc1,-,0,0,0,0,-,-
Fc1cccc(-c2cc3nc(-c4ccccc4)cc(N4CCC5(CC4)OCCO5)n3n2)c1,0,0,0,0,0,-,-
CC(C)c1nc(NCc2ccccc2)c(C#N)c2c1CCCC2,0,0,0,0,0,-,-
Cc1ccc(-c2nc3cc(Cl)ccc3o2)cc1,0,0,0,0,0,-,-
CC(C)c1cc(C(=O)NC2CCCc3c2cnn3-c2ccccc2F)no1 (centres undefined),-,0,0,0,0,-,0
COc1ccc(-c2ccc3ccccc3n2)cc1,0,0,0,0,0,0,0
CC(=O)c1cccc(NC(=O)c2ccc(NS(C)(=O)=O)cc2)c1,0,0,0,0,0,-,-
Cc1ccc(NC(=O)c2ccc3c(c2)OCO3)cc1Cl,-,0,0,0,0,0,0
Cc1cccc(C(=O)Nc2ccc3ccccc3c2)c1,-,0,0,0,0,0,0
COc1ccc(C2=NN3C(C2)c2ccccc2OC32C(=O)N(C)c3ccccc32)cc1 (centres undefined),0,0,0,0,0,0,0
Brc1ccccc1-c1nc(-c2ccccc2)no1,0,0,0,0,0,0,0
Cc1nc(-c2ccc(NC(=O)c3ccc(Br)o3)cc2)cs1,-,0,0,0,0,0,-
CC(C)(C)C(=O)Nc1sc(-c2ccccc2)cc1C(=O)O,0,0,0,0,0,-,0
COc1cccc(C(=O)Nc2ccc3ccccc3c2)c1,-,0,0,0,0,0,0
FC(F)(F)c1nnc(-c2ccccc2)nc1Oc1ccc(Cl)cc1Cl,0,0,0,0,0,-,-
CC(C)(C)c1ccc(-c2nc(-c3ccncc3)no2)cc1,81.9,0,0,0,0,0,0
COc1cc(C(=O)COC(=O)c2c(C)noc2C)cc(OC)c1OC,-,0,0,0,0,0,-
O=C(N=c1nc2ccccn2s1)c1ccccc1,-,0,0,0,0,0,0
CCC1CCCCN1Cc1nc2c(c(=O)n(C)c(=O)n2C)n1CCC(C)C (centres undefined),-,0,0,0,0,-,-
O=C(Nc1ccc2ccccc2c1)c1ccc(Cl)cc1Cl,0,0,0,0,0,0,0
Cc1c(C(=O)Nc2ccccc2)csc1-c1ccccc1,0,0,0,0,0,0,-
NS(=O)(=O)c1ccc(CCNC(=O)c2cnc(Cl)c(Cl)c2)cc1,-,0,0,0,0,-,-
Cc1cc(C(=O)NC2CCCc3c2cnn3-c2cccc(C)c2C)n(C)n1 (centres undefined),-,71.8,0,76.8,0,78.1,95.6
SMILES,CHOP inhibitor,Jurkat NFkB inh,CHOP UPR activ,697 NFkB inh,UPR XBP1 act,Jurkat NFkB conf,697 NFkB conf
COc1ccc(-c2cccc(-c3cc(=O)oc4cc(OC)cc(OC)c34)c2)cc1,-,-,0,0,0,-,0
COc1cccc(C(=O)Nc2nc3ccccc3s2)c1,-,0,0,0,0,0,0
N#Cc1c(NC(=O)CSc2ncn[nH]2)sc2c1CCCCC2,91.3,63.4,0,70.5,0,64.9,59.2
CS(=O)(=O)Nc1ccc(C(=O)Nc2ccc3ccccc3c2)cc1,-,0,0,0,0,0,0
COc1ccc(C(=O)Nc2ccc3ccccc3c2)cc1,-,0,0,0,0,0,0
CC(=O)N1CCN(c2nc(C)nc3sc4c(c23)CCC(C)C4)CC1 (centres undefined),0,0,0,0,0,-,-
Fc1ccc(-c2noc(-c3ccc4c(c3)CCO4)n2)cc1,0,0,0,0,0,-,0
O=C(Nc1ccc2ccccc2c1)c1onc2c1CCCC2,0,0,0,0,0,0,0
Cc1ccc(-c2nc(-c3ccccc3)no2)cc1,0,0,0,0,0,0,0
COc1ccc(C)cc1NC(=O)COC(=O)c1ccc2c(c1)OCCO2,-,0,0,0,0,-,-
CC(C)C(=O)Nc1cccc(C(=O)Nc2ccc(S(=O)(=O)Nc3nccs3)cc2)c1,-,0,0,0,0,-,-
O=C(Nc1ccccn1)c1cc2cc([N+](=O)[O-])ccc2s1,0,0,0,0,0,0,-
